Columns and labels:
[1] = Cytotoxicity against CMV-Luc transfected human HuH7 cells after 5 days; type: cell-based, Huh-7; details: CMV-Luc transfected HuH7 cells
Hepatitis C virus [2] = experiment: Antiviral activity against Hepatitis C virus 1b infected in human HuH7 cells assessed as inhibition of viral replication after 3 days by luciferase reporter assay; type: functional, organism-based, Hepacivirus hominis, genotype 1b, Huh-7
Summary of the method: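 HCV 1b subgenomic luciferase reporter replicon (clone ET) cells, 2,500 per well, were exposed to a nine-point 1/4 dilution series for 3 days. Replication was read as luciferase activity. Values are means ± SD from 2 to 23 independent experiments run in quadruplicate.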

Hepatitis C virus [3] = experiment: Inhibition of Hepatitis C virus 1b J4 recombinant NS5B Cdelta 21 RNA dependent RNA polymerase overexpressed in Escherichia coli BL21 (DE3); design: species or system Hepatitis C virus subtype 1b
[4] = Cytotoxicity against LTR-Luc transfected human MT4 cells […] after 3 days by ATPLite assay; type: cell-based
Hepatitis C virus [5] = experiment: Ratio of EC50 for Hepatitis C virus 796 infected in HuH7 cells to EC50 for Hepatitis C virus 796 harboring NNI Y448A mutant site in NS5B infected in HuH7 cells; type: functional, Hepacivirus hominis, Huh-7
Summary of the method: (§1)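 NS5B NNI-site mutations were introduced into the genotype 1b ET subgenomic luciferase replicon by site-directed mutagenesis. RNA was made by in vitro transcription and tested in a transient-replication assay.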

Hepatitis C virus [6] = experiment: Ratio of EC50 for Hepatitis C virus 796 infected in HuH7 cells to EC50 for Hepatitis C virus 796 harboring NNI H95R mutant site in NS5B infected in HuH7 cells; type: functional, Hepacivirus hominis, Huh-7; summary of the method: as §1
Hepatitis C virus [7] = experiment: Ratio of EC50 for Hepatitis C virus 796 infected in HuH7 cells to EC50 for Hepatitis C virus 796 harboring NNI P495L mutant site in NS5B infected in HuH7 cells; type: functional, Hepacivirus hominis, Huh-7; summary of the method: as §1
Hepatitis C virus [8] = experiment: Ratio of EC50 for Hepatitis C virus 796 infected in HuH7 cells to EC50 for Hepatitis C virus 796 harboring NNI C316Y mutant site in NS5B infected in HuH7 cells; type: functional, Hepacivirus hominis, Huh-7; summary of the method: as §1
Hepatitis C virus [9] = experiment: Ratio of EC50 for Hepatitis C virus 796 infected in HuH7 cells to EC50 for Hepatitis C virus 796 harboring NNI M423T mutant site in NS5B infected in HuH7 cells; type: functional, Hepacivirus hominis, Huh-7; summary of the method: as §1
Hepatitis C virus [10] = experiment: Ratio of EC50 for Hepatitis C virus 796 infected in HuH7 cells to EC50 for Hepatitis C virus 796 harboring NNI M414Q mutant site in NS5B infected in HuH7 cells; type: functional, Hepacivirus hominis, Huh-7; summary of the method: as §1

## CC(=O)N1c2ccccc2NC2=C(C(=O)CC(C)(C)C2)C1c1ccc(OCc2ccccc2)cc1 (stereo in doubt; 3)
[1]
  CC50 at 120 h: 32 µM
Hepatitis C virus [2]; huh-7
  EC50: 5.8 µM
Hepatitis C virus [3]
  IC50: 3 µM
[4]
  CC50 at 72 h: 32 µM

## CC(=O)N1c2ccccc2NC2=C(C(=O)CC(C)(C)C2)C1c1ccc(OCc2ccccc2)c(Cl)c1 (stereo in doubt; 4)
[1]
  CC50 at 120 h: 40.2 µM
Hepatitis C virus [2]; huh-7
  EC50: 2.2 µM
[4]
  CC50 at 72 h: 22.1 µM

## CC(=O)N1c2ccccc2NC2=C(C(=O)CC(C)(C)C2)C1c1ccc(OCc2ccccc2)cc1Cl (stereo in doubt; 5)
[1]
  CC50 at 120 h: 35.5 µM
[4]
  CC50 at 72 h: 16.7 µM

## CC(=O)N1c2cccc(O)c2NC2=C(C(=O)CC(C)(C)C2)C1c1ccc(OCc2ccccc2)cc1Cl (stereo in doubt; 7)
[1]
  CC50 at 120 h: 13.4 µM
Hepatitis C virus [2]; Hepatitis C virus, genotype 1b, Huh-7, 72 h
  EC50: 1.43 µM
[4]
  CC50 at 72 h: 17.8 µM

## CC(C)C[C@@]1(C(=O)O)C[C@H](C#N)[C@H](c2nccs2)N1C(=O)c1ccc(C(C)(C)C)cc1 [ACYL PYRROLIDINE]
Hepatitis C virus [5]
  fold change (FC): 10
Hepatitis C virus [6]
  fold change (FC): 10
Hepatitis C virus [7]
  fold change (FC): 10
Hepatitis C virus [8]
  fold change (FC): 10
Hepatitis C virus [9]
  fold change (FC): 10
Hepatitis C virus [10]
  fold change (FC): 10

## c1ccc2occc2c1 [BENZOFURAN]
Hepatitis C virus [5]
  fold change (FC): 10
Hepatitis C virus [6]
  fold change (FC): 10
Hepatitis C virus [7]
  fold change (FC): 10
Hepatitis C virus [8]
  fold change (FC): 10
Hepatitis C virus [9]
  fold change (FC): 10
Hepatitis C virus [10]
  fold change (FC): 10

## c1ccc2[nH]ccc2c1 [INDOLE]
Hepatitis C virus [5]
  fold change (FC): 10
Hepatitis C virus [6]
  fold change (FC): 10
Hepatitis C virus [7]
  fold change (FC): 10
Hepatitis C virus [8]
  fold change (FC): 10
Hepatitis C virus [9]
  fold change (FC): 10
Hepatitis C virus [10]
  fold change (FC): 10

From ChEMBL document CHEMBL1671641, “1,5-benzodiazepines, a novel class of hepatitis C virus polymerase nonnucleoside inhibitors” (Antimicrob Agents Chemother, 2008)
